Laboratory results taken from ChEMBL document CHEMBL1133721, “Antitumor polycyclic acridines. 7. Synthesis and biological properties of DNA affinic tetra- and pentacyclic acridines” (J Med Chem, 2000).

What was measured:
Assay type in all cases: functional, cell-based
Conditions in all cases: Homo sapiens
NCI-H322M = assay: (§1) Inhibitory activity against NCI-H322 cell line using MTT assay(mutant p53)
Method in brief: (§2)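 Cells were grown in RPMI 1640 with 2 mM L-glutamine, penicillin/streptomycin and 10% heat-inactivated FCS. Drugs were taken from 10 mM DMSO stocks. Viability was read by MTT at 0.4 mg/mL final for 4 h at 37 °C, with formazan dissolved in DMSO plus glycine buffer and read at 550 nm. IC50 is the concentration halving absorbance versus untreated controls, taken from dose-response curves.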

MDA-MB-231 = assay: Inhibitory activity against MDA-231 cell line using MTT assay (ER-,EGFR+,mutant p53); method in brief: as §2
NCI-H460 [1] = assay: Inhibitory activity against NCI-H460 cell line using MTT assay
Method in brief: (§3)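 This is a 7-day MTT assay in RPMI 1640 with 2 mM L-glutamine, antibiotics and 10% heat-inactivated FCS. The H460pv8/eto variant was kept in 1 µM etoposide. MTT was used at 0.4 mg/mL final for 4 h at 37 °C, and formazan was dissolved in DMSO/glycine buffer and read at 550 nm. IC50 is the 50% absorbance reduction versus untreated controls, from dose-response curves.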

SK-BR-3 = assay: Inhibitory activity against SKBR-3 cell line using MTT assay (ER-amplified erB2,mutant p53); method in brief: as §2
ZR-75-1 = assay: Inhibitory activity against ZR-75-1 cell line using MTT assay (ER+,pgr+,mutant p53); method in brief: as §2
NCI-H226 [2] = assay: Inhibitory activity against NCI-H226 cell line using MTT assay(mutant p53); method in brief: as §2
NCI-H460 [3] = assay: Inhibitory activity against H460pv8 cell line using MTT assay; method in brief: as §3
A549 = assay: Inhibitory activity against A549 cell line using MTT assay(Wild type p53); method in brief: as §2
NCI-H460 [4] = assay: (§4) Inhibitory activity against NCI-H460 cell line using MTT assay(Wild type p53); method in brief: as §2
MCF7 [5] = assay: Inhibitory activity against MCF-7 wt cell line using MTT assay (ER+,pgR+,wildtype p53); method in brief: as §2
NCI-H358 [6] = assay: (§5) Inhibitory activity against NCI-H358 cell line using MTT assay(mutant p53); method in brief: as §2
MDA-MB-468 = assay: Inhibitory activity against MDA-468 cell line using MTT assay (ER-, amplified EGFR, mutant p53); method in brief: as §2
NCI-H647 = assay: Inhibitory activity against NCI-H647 cell line using MTT assay(mutant p53); method in brief: as §2
T47D = assay: Inhibitory activity against T47D cell line using MTT assay (ER+,mutant p53); method in brief: as §2
F460pv8/eto = assay: Inhibitory activity against […] using MTT assay; method in brief: as §3
NCI/ADR-RES = assay: Inhibitory activity against MCF-7/adr cell line using MTT assay; method in brief: as §2
MCF7 [7] = assay: Inhibitory activity against MCF7wt cell line using MTT assay; method in brief: as §2
NCI-H460 [8] = assay: as §1
Method in brief: (§6)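 Human NSCLC lines grown in RPMI 1640 with 2 mM L-glutamine, penicillin/streptomycin and 10% heat-inactivated FCS. Drugs were taken from 10 mM DMSO stocks. Cells were exposed for 7 days, then given MTT at 0.4 mg/mL final for 4 h at 37 °C. Formazan was dissolved in DMSO/glycine buffer and read at 550 nm. IC50 is the 50% absorbance drop versus untreated controls, read from dose-response curves.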

NCI-H358 [9] = assay: as §4; method in brief: as §6
NCI-H226 [10] = assay: as §5; method in brief: as §6

Row | SMILES | IC50 (NCI-H322M) [µM] | IC50 (MDA-MB-231) [µM] | IC50 (NCI-H460 [1]) [µM] | IC50 (SK-BR-3) [µM] | IC50 (ZR-75-1) [µM] | IC50 (NCI-H226 [2]) [µM] | IC50 (NCI-H460 [3]) [µM] | IC50 (A549) [µM] | IC50 (NCI-H460 [4]) [µM] | IC50 (MCF7 [5]) [µM] | IC50 (NCI-H358 [6]) [µM] | IC50 (MDA-MB-468) [µM] | IC50 (NCI-H647) [µM] | IC50 (T47D) [µM] | IC50 (F460pv8/eto) [µM] | IC50 (NCI/ADR-RES) [µM] | IC50 (MCF7 [7]) [µM] | IC50 (NCI-H460 [8]) [µM] | IC50 (NCI-H358 [9]) [µM] | IC50 (NCI-H226 [10]) [µM]
1 | N#CCCCc1cc2cccc3c2c(n1)-c1ccccc1N3 | 1.53 | 2.05 | 1.17 | 3.45 | 2.7 | 1.21 | 1.12 | 1.33 | 1.17 | 3.79 | 2.01 | 1.87 | 1.68 | 3.59 | – | – | – | – | – | –
2 | Cc1ccc2c(c1)-c1cccc3nc4ccccc4c(c13)N2 | 0.84 | 0.55 | 0.71 | 0.45 | 0.39 | 1.22 | 0.49 | 0.81 | 0.71 | 0.18 | 0.6 | 0.17 | 0.8 | 2.13 | 0.49 | 1.21 | 0.18 | – | – | –
3 | c1ccc2c(c1)Nc1cccc3ccnc-2c13 | 1.86 | 1.73 | 2.06 | 0.58 | 1.55 | 2.34 | 1.1 | 2.14 | 2.06 | 0.83 | 1.42 | 1.37 | 2.2 | 2.1 | 1.07 | – | – | – | – | –
4 | c1ccc2c(c1)Nc1c3ccccc3nc3cccc-2c13 | 0.49 | 0.54 | 0.52 | 0.15 | 0.85 | 0.75 | 0.32 | 0.49 | 0.52 | 0.27 | 0.46 | 0.09 | 0.54 | 0.69 | 0.34 | 0.63 | 0.27 | – | – | –
5 | Nc1ccc2c(c1)Nc1c3ccccc3nc3cccc-2c13 | 0.14 | 0.23 | 0.07 | 0.02 | 0.03 | 0.17 | 0.05 | 0.08 | 0.07 | 0.05 | 0.4 | 0.04 | 0.08 | 0.27 | 0.12 | 0.355 | 0.05 | – | – | –
6 | O=[N+]([O-])c1ccc2c(c1)Nc1c3ccccc3nc3cccc-2c13 | – | > 10 | – | 0.12 | 0.03 | > 10 | – | > 10 | – | 0.55 | – | 0.04 | 0.95 | > 10 | – | – | – | > 10 | > 10 | 9.5
7 | Clc1ccc2c(c1)-c1cccc3nc4ccccc4c(c13)N2 | > 10 | 5.45 | 3.9 | 1.03 | 5.59 | > 10 | 3.77 | 7.1 | 3.9 | 1.67 | 6.03 | 0.31 | 5.3 | 5.55 | 6.47 | 6.31 | 1.67 | – | – | –
8 | N#CCCCc1cnc2c3c(cccc13)Nc1ccccc1-2 | 2.27 | 0.96 | 2.56 | 0.42 | 0.72 | 2.72 | 2.06 | 2.57 | 2.56 | 0.27 | 2.38 | 0.32 | 2.92 | 1.31 | 1.09 | 0.61 | 0.27 | – | – | –
9 | c1ccc2c(c1)Nc1cccc3cc4[n+](c-2c13)CCC4 | 0.17 | 0.19 | 0.18 | 0.12 | 0.17 | 0.22 | 0.13 | 0.16 | 0.18 | 0.15 | 0.11 | 0.18 | 0.12 | 0.16 | 0.1 | 0.165 | 0.15 | – | – | –
10 | COc1cc(NS(C)(=O)=O)ccc1Nc1c2ccccc2nc2ccccc12 [AMSACRINE] | 0.21 | 0.14 | 0.06 | 0.06 | 0.18 | 1.01 | 0.2 | 0.03 | 0.06 | 0.075 | 0.15 | 0.49 | 0.07 | 0.22 | 0.04 | 1.17 | 0.075 | – | – | –
11 | COc1cccc2c1C(=O)c1c(O)c3c(c(O)c1C2=O)C[C@@](O)(C(=O)CO)C[C@@H]3O[C@H]1C[C@H](N)[C@H](O)[C@H](C)O1 [DOXORUBICIN] | 0.03 | 0.006 | 0.01 | 0.02 | 0.009 | 0.008 | 0.004 | 0.004 | 0.01 | 0.001 | 0.13 | 0.005 | < 0.001 | 0.007 | 0.02 | – | – | – | – | –
12 | COc1cc([C@@H]2c3cc4c(cc3[C@@H](O[C@@H]3O[C@@H]5CO[C@@H](C)O[C@H]5[C@H](O)[C@H]3O)[C@H]3COC(=O)[C@H]23)OCO4)cc(OC)c1O [ETOPOSIDE] | 1.59 | 0.15 | 0.1 | 0.3 | 0.24 | 0.24 | 0.39 | 0.16 | 0.1 | 0.085 | 1.5 | 0.6 | 0.08 | 0.16 | 0.74 | – | – | – | – | –
